From PubChem BioAssay AID463079 (The Scripps Research Institute Molecular Screening Center, 2010) come the findings set out here.

In all, about 330,000 compounds went through this assay and about 2,000 (0.61%) were called active. This excerpt belongs to a sample that is enriched for actives. Unmarked numbers belong to inactive results.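 The calls were made as follows: active = inhibition above that plate's mean sample inhibition plus 3 SD (cut at about 26% in these data); inactive = the rest.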

A short description of the experiment: ATP-evoked calcium signal inhibitors, parental CHO, primary screen, counter-screen for OX1R antagonist project, cell-based, fluorescence, Fluo-8 calcium dye (AID 463079).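 Also: 0% = ATP-challenged DMSO wells and 100% = DMSO wells without ATP.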 The note with it: parental CHO-K1, ATP-induced calcium, Fluo-8 fluorescence; at 5.6 µM; stronger effect = higher value. Summed up:
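material = parental CHO cells | also added = ATP as calcium-mobilizing challenge | dosing = single point at 5.6 µM | detection = intracellular calcium via Fluo-8 no-wash fluorescent dye | read-out = % inhibition | benchmarks = low control ATP plus DMSO, high control DMSO only | repeats = one well per compound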
The term inhibition denotes the change of the read-out against control, counted positive when it falls. For `COc1ccc(OC)c(-c2csc(NC(=O)COC(=O)C3CC3)n2)c1`, the inhibition was -16.7%. Next, `CCOC(=O)CC1C(=O)NCCN1c1nc2c(C)cccn2c(=O)c1/C=C1\SC(=S)N(C(C)CC)C1=O` (centres undefined): 54.2% (active); `COc1ccc(CNc2nccs2)cc1`: -0.35%. Next, `Cc1ccc(S(=O)(=O)NCc2csc(C)n2)c(C)c1`: -13.8%.

Consider `CSc1ccc(S(=O)(=O)NCC(=O)OCC(=O)NC2(C#N)CCCCC2)cc1[N+](=O)[O-]`, for which the inhibition was -8.63%. Consider `O=S(=O)(c1cccc(Cn2nnc(-c3ccc(F)cc3)n2)c1)N1CCOCC1`, for which the inhibition was 41.7% (active). With `COc1ccc(NC(=O)c2ccccc2[N+](=O)[O-])cc1OC` the figure was -4.31%; with `CN(C)S(=O)(=O)N1CCC(Oc2cccc(C(=O)NCCCC3CCCC3)c2)CC1`, 23.8%; with `Cc1cc(C(F)F)n2nc(C(=O)Nc3ccc(S(=O)(=O)NC45CC6CC(CC(C6)C4)C5)cc3)nc2n1`, -7.46%.

`CN1CCc2nc(SC(C(=O)O)c3ccccc3)c(C#N)c(-c3cccs3)c2C1` (centres undefined): the inhibition is -2.58%.

Turning to `Cc1ccnc(-n2sc3ccccc3c2=O)n1`, the inhibition is 46.3% (active). In the case of `CCN1/C(=C/c2ccc3ccc(C)cc3[n+]2CC)Sc2ccccc21`, the inhibition was 80.2% (active). With `C=CCOc1cccc(C2C(C(=O)c3ccc(C)o3)=C(O)C(=O)N2CCCn2ccnc2)c1` (centres undefined) the figure was 4.82%; with `COc1cc(C(=O)NCCOC(=O)c2cccc(N(C)C)c2)cc(OC)c1OC`, -13.3%. In the case of `Cc1ccc(NC(=O)c2ccc(Cl)nc2)cc1S(=O)(=O)N1CCOCC1`, the inhibition was -8.73%. With `Cn1nc(C(F)(F)F)c(C(=O)Nc2cccc(C(F)(F)F)c2)c1SCc1ccc(Cl)cc1` the figure was 56.3% (active); with `CC[C@]1(C(=O)OC)[C@H]2C(=O)N(Cc3ccccc3)C(=O)[C@H]2[C@H]2CN=C(SCc3ccccc3)N21`, -23.1%; with `O=C(O)CSc1c2c(nc3cc(C(=O)Nc4cccc(C(F)(F)F)c4)ccc13)CCCC2`, -7.81%. With `Cc1cccc(NC(=O)C2CC(=O)OC23CCCC3)c1` (centres undefined) the figure was -13.3%; with `CCSc1nsc(NC(=O)Nc2ccccc2OC)n1`, -18.1%; with `COc1ccccc1CNS(=O)(=O)c1c(C)[nH]c(C)c1C(=O)N1CCCCC1`, -7.23%. Next, `CC(C)(C)c1ccc(SCCc2ccncc2)cc1`: 28.1%.

With `Cc1oc2c(F)c(F)c(F)c(F)c2c1S(=O)(=O)Nc1cccc(C(F)(F)F)c1`, the inhibition was 42.3% (active). Turning to `Cc1ccc(O)c(NC(=S)NC(=O)COc2ccc(Br)cc2)c1`, the inhibition was 58.4% (active). With `O=c1cnnc(Nc2ccccc2)[nH]1` the figure was -11.1%; with `CC(C)(C)n1cnnc1Sc1ccc([N+](=O)[O-])cn1`, -10.8%. With `CC1(NC(=O)CCS(=O)(=O)c2ccc(Cl)cc2)CCS(=O)(=O)C1` (centres undefined) the figure was -11.8%; with `CCCC(C(=O)n1nc(C)cc1C)C(NS(=O)(=O)c1ccc(C)cc1)c1ccccc1` (centres undefined), 40.6% (active). With `CCCC(C)NC(=O)C1CCN(C(=O)C2CC(=O)N(c3ccc(C)cc3)C2)CC1` (centres undefined) the figure was -8.45%; with `CCCc1ccc(C(=O)COC(=O)CN2C(=O)NC3(CCCCC3C)C2=O)cc1` (centres undefined), -23.9%; with `CSc1ccccc1C(=O)Nc1cccc(C(C)=O)c1`, -10%. As for `O=C(Cn1ccc2cc(S(=O)(=O)N3CCCC3)ccc21)NCc1ccccc1`, the inhibition is -3.13%.

`O=C(Nc1ccc(S(=O)(=O)Nc2ncccn2)cc1)C12CC3CC(CC(C3)C1)C2`: the inhibition was -8.7%. With `CC1CCN(C(NC(=O)c2ccco2)C(=O)c2ccccc2)CC1` (centres undefined) the figure was -6.97%. With `O=c1c2ccccc2nc2n1C(CSCc1cccc(C(F)(F)F)c1)CS2` (centres undefined) the figure was 40.1% (active).

On to `C/C(=N/OC(=O)c1cccc(C(F)(F)F)c1)c1cnccn1`, for which the inhibition is -5.36%. With `CC(C)CC(=O)N=C1SC2CS(=O)(=O)CC2N1CCc1ccccc1` (centres undefined) the figure was -2.34%; with `CC(C)(C)c1ccc(/C=C/C(=O)Nc2ncccn2)cc1`, -20.1%; with `COc1ccc(C)cc1S(=O)(=O)N1CCN(S(=O)(=O)c2cc(C(=O)O)ccc2C)CC1`, -11.5%. With `CC(=O)c1c(C)oc2ccc(NS(=O)(=O)c3ccc(C(=O)O)cc3)cc12` the figure was 7.03%; with `CCOC(=O)N1CCN(C(=O)C2CCN(c3ncnc4c3sc3cccc(F)c34)CC2)CC1`, 37.1% (active). For the compound `O=C(COc1ccc(Cl)cc1)NC(=S)Nc1ccccc1N1CCOCC1`, the inhibition was -32%. For `CC1=C(C)CC2C(=O)N(c3cccc4ccccc34)C(=O)C2C1` (centres undefined), the inhibition was -11.3%. Next, `Cc1cccn2c(=O)c(/C=C(\C#N)C(N)=O)c(N3CCCCCC3)nc12`: -34.3%. With `CCN(CC)S(=O)(=O)c1ccc(N(C)Cc2cccc(OC)c2OC)nc1` the figure was 28.5%; with `Cc1cccc(C(=O)OCC(=O)Nc2sc3c(c2C#N)CCC3)c1`, -1.94%. Next, `CC(=O)Oc1ccccc1C(=O)Nc1ncc([N+](=O)[O-])s1`: 39% (active); `CCCOC(=O)c1[nH]c2c(c1C)C(=O)CC(c1cccs1)C2` (centres undefined): -21.6%; `CCCCCNC(=O)C1c2ccccc2Oc2ccccc21`: -8.91%. As for `COc1ccc(S(=O)(=O)N(C)CC(=O)N2CCCC2)cc1`, the inhibition was 0.64%. For the compound `CN(C)C(=O)CCc1ccc2c3c([nH]c2c1)[C@]1(C)[C@@H](C(=O)N2CCOCC2)C[C@H](CC(=O)NCCc2ccccn2)C(=O)N1CC3`, the inhibition is 1.44%. Next, `COc1ccc(-c2csc(NC(=O)COC(=O)c3ccc(Br)o3)n2)cc1`: -1.84%; `CN1CCC(=NNC(=O)CN(c2cccc(Cl)c2)S(C)(=O)=O)CC1`: -9.11%. For the compound `CCOc1cccc(C(=O)Nc2nnc(-c3cccs3)s2)c1`, the inhibition was -10.2%. Next, `CC(=O)Nc1ccc(S(=O)(=O)NCCC(=O)N2CCN(c3ccccc3Cl)CC2)cc1`: -3.47%; `Cc1ccc(S(=O)(=O)N2CCN(c3ncnc4ccccc34)CC2)cc1`: 0.84%. Next, `Cc1c(NC(=O)CSc2cccc3cccnc23)c(=O)n(-c2ccccc2)n1C`: 25.1% (active); `COC(=O)c1cc(Oc2ccc(S(=O)(=O)N3CCOCC3)cc2[N+](=O)[O-])cc(C(=O)OC)c1`: -3.52%. With `COc1ccc(-n2c(C)cc(C(=O)CSc3nnc(-c4cccs4)o3)c2C)cc1`, the inhibition is 40.8% (active).
